Reference: ChEMBL document CHEMBL1154465, “Structure-activity relationships in the acronycine and benzo[b]acronycine series: role of the pyran ring” (Eur J Med Chem, 2008)

Experiments:
[1] = system: L1210; assay: Cytotoxicity against mouse L1210 cells after 48 hrs by microculture tetrazolium assay; assay type: functional, cell-based; conditions: L1210, 48 h
Outline: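 L1210 cells maintained in RPMI 1640 plus 10% fetal calf serum, 2 mM L-glutamine, penicillin, streptomycin and 10 mM HEPES (pH 7.4). Drug exposure at nine serial dilutions in triplicate for four doubling times (48 h). Microculture tetrazolium read-out; results given as IC50.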

[2] = Cytotoxicity against human KB3-1 cells after 96 hrs by microculture tetrazolium assay; assay type: functional, cell-based; conditions: KB 3-1, 96 h
Outline: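 KB-3-1 cells grown in DMEM with 10% fetal calf serum, 2 mM L-glutamine, penicillin, streptomycin and 10 mM HEPES (pH 7.4). Exposed to graded drug concentrations (nine serial dilutions, triplicate) for four doubling times (96 h). Viability read by microculture tetrazolium assay; IC50 reported.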

SMILES	IC50 [1] [µM]	IC50 [2] [µM]
COCc1c(OC)cc(OC)c2c(=O)c3ccccc3n(C)c12	51.7	36.2
COc1ccc2c(=O)c3ccccc3n(C)c2c1COC(C)=O	24	
COc1cc(OC)c2c(=O)c3ccccc3n(C)c2c1CO	23.9	34.1
COc1cc(OC)c2c(=O)c3ccccc3n(C)c2c1COC(C)=O	39.9	17.7
COc1ccc2c(=O)c3cc4ccccc4cc3n(C)c2c1CO	34.6	22.5
COc1cc(OC(C)(C)CO)c(CO)c2c1c(=O)c1cc3ccccc3cc1n2C	1.3	26.2
COc1cc(OC(C)(C)COC(C)=O)c(COC(C)=O)c2c1c(=O)c1cc3ccccc3cc1n2C	3	4.9
COc1ccc2c(=O)c3ccccc3n(C)c2c1CO	13.9	
COc1ccc2c(=O)c3cc4ccccc4cc3n(C)c2c1COC(C)=O	18.5	7.9
COc1cc2c(c3c1c(=O)c1cc4ccccc4cc1n3C)[C@@H](OC(C)=O)[C@@H](OC(C)=O)C(C)(C)O2 (relative stereo)		0.095
